KLK7 zymogen act – activators of human kallikrein-7 zymogen | purified proKLK7, EDANS-DABCYL substrate fluorescence; 100% is mature enzyme control, 0% vehicle | 370,000 compounds, 0.9% hits | activation, % at 7 µM | AID 652039;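 active = activation above the mean of all tested compounds plus 3 SD, computed per campaign excluding outliers beyond control limits, cut at about 13% in these data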
Target sequence (P49862 whole entry, looked up): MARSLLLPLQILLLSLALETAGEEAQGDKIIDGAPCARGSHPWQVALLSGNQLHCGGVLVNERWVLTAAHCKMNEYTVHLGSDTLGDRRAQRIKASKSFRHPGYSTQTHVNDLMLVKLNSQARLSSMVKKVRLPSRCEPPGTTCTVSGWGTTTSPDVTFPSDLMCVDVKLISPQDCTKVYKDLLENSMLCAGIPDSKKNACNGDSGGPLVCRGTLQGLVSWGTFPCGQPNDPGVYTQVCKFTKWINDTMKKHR
Runt-CBFb FRET – Runt domain-CBFb interaction inhibition; Q01196+Q13951; Cerulean-Runt/Venus-CBFb FRET ratio 530/480, 1 h; AID 1496; 220,000 compounds, 0.46% hits; inhibition, % at 20 µM;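 active = inhibition over about 50% at 20 µM in the single-dose screen, limit read from the data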;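 note: 0% = DMSO wells and 100% = excess unlabeled CBFb competitor control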
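Measured by: fluorescence energy transfer, 422 nm excitation, 530/480 nm emission; test system: Cerulean-tagged RUNX1 Runt domain (FRET donor) fusion protein; buffer or medium: Tris pH 7.5 buffer with BSA; compound: one dose, 20 µM compound, 1% DMSO; times: two 1 h room-temperature incubations shielded from light; benchmarks: unlabeled CBFb 5 µM, positive control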
RanGTP-Impb inh – inhibitors of RanGTP-importin-beta interaction, primary screen, biochemical, FRET, CFP-Ran, YFP-importin-beta, homogeneous; inhibition, % (concentration not given with the values); 300,000 compounds, 1.1% hits; AID 2216; cell-free CFP-Ran/YFP-importin-beta FRET ratio;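 active = more than half of the replicate wells show a fall in the fluorescence ratio signal beyond about 16%, limit read from the data, passing the limit was not always enough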;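 note: 0% = DMSO wells and 100% = Ran loaded with GDP instead of GTP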
MEX-5 binding – C. elegans MEX-5 TCR-2 RNA binding activity. AID 1832. 300,000 compounds, 0.38% hits. Q9XUB2. MEX-5/FITC-TCR2 RNA binding, fluorescence polarization; active compounds read low. activity score (negative = inhibition of binding), % at 10 µM;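 active = inhibition past about -25% in most replicates, and total fluorescence under double the plate's negative control median, limit read from the data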;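 note: 0% = DMSO and -100% = 5 µM competing unlabeled TCR2 RNA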
Runt-SMMHC FRET – inhibitors of human RUNX1 Runt domain binding to CBFb-SMMHC; 220,000 compounds, 0.74% hits; Cerulean-Runt/Venus-CBFb-SMMHC FRET ratio 530/480, 1 h; inhibition, % at 20 µM; Q01196+Q13951;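 active = mean inhibition across duplicate retests at 20 µM reaching about 50%, limit read from the data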;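 note: 0% = DMSO wells and 100% = wells with excess untagged CBFb-SMMHC; inhibitors lower the FRET ratio by blocking Runt binding to CBFb-SMMHC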
KLK7 act conf – confirmation of human kallikrein-7 zymogen activators; shares compounds with KLK7 zymogen act; purified proKLK7, EDANS-DABCYL substrate fluorescence; scaled: vehicle 0, mature enzyme 100; 3,200 compounds, 68% hits; activation, % at 7 µM;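 active = activation, as change over the incubation, above the mean of all tested compounds plus 3 SD, cut at about 13% in these data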
EDANS interfere – optically interferes with EDANS-DABCYL signal, flagging KLK7 hits | shares compounds with KLK7 zymogen act | EDANS-DABCYL substrate fluorescence interference, no enzyme, 4 h; solvent 0%, active enzyme control 100% | activation, % at 7 µM | 3,200 compounds, 80% hits | AID 686952;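 active = activation above the all-compound mean plus 3 SD, ignoring values outside control-based bounds, cut at about 4.8% in these data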;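 note: value is the 4 h activation minus the activation read at time zero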
EDANS interf – EDANS fluorescence interference in dose response, no enzyme | shares compounds with KLK7 zymogen act | EC50, µM | EDANS-DABCYL peptide fluorescence interference | 250 compounds, 20% hits;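 active = compounds that raise the fluorescence signal in this interference counterscreen, with EC50 at or below 10 µM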;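 note: intact quenched peptide substrate alone read at 355 nm excitation and 520 nm emission; signal is fluorescence gain from T0 to T4 after four hours at room temperature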
* = called active by the depositor; i = inactive; u = inconclusive; x = no result shown. Most compounds without a hit are left out; they make up all but 2.1% or so of the library.

SMILES	KLK7 zymogen act	Runt-CBFb FRET	RanGTP-Impb inh	MEX-5 binding	Runt-SMMHC FRET	KLK7 act conf	EDANS interfere	others
Cc1nc2ccc(S(=O)(=O)N3CCCCC3)cc2s1	0	x	2	5	x	x	x
CCOC(=O)c1cc(-c2ccco2)nc2c1c(C)nn2CCC#N	32*	4	7	-1	4	-48	-66
CCOc1ccc(CCNC(=O)COC(=O)c2nccnc2N)cc1OCC	30*	x	x	3	x	63*	55*
CCc1nc2ccc(C(=O)Nc3cccc(OCC(=O)N(C)C)c3)cn2c1N(C)Cc1ccc(OC)cc1	0	x	x	x	x	x	x
O=C(NCc1ccccc1)OC1CC2CC1[C@H]1CCCCN1C2=O (some centres undefined)	1	x	x	x	x	x	x
COc1ccc(-c2cc3ccccc3oc2=O)cc1	8	x	1	-3	x	x	x
CNC(=S)NNC(=O)c1cccn(Cc2ccc(Cl)cc2Cl)c1=O	15*	x	4	0	-4	30*	42*
COc1ccc(-n2nc3ccc(N)cc3n2)cc1	99*	x	x	x	x	77*	82*
CC(C)(C)/C(COc1ccccc1[N+](=O)[O-])=N/O	0	3	-2	-3	-1	x	x
CCOc1ccc(CCNC(=O)COC(=O)c2ccc(Br)o2)cc1OCC	0	x	4	-2	x	x	x
COc1ccc(N2CSC3=C(C#N)C(c4ccc(OC)c(OC)c4)CC(=O)N3C2)c(OC)c1 (centres undefined)	0	23	3	1	31	x	x
Cc1ccc(S(=O)(=O)NC(C(=O)Oc2ccc3c(C(F)(F)F)cc(=O)oc3c2)c2ccccc2)cc1 (centres undefined)	48*	19	36*	-8	59*	55*	73*
Cc1nc2ccccc2n1/N=C/c1ccc([N+](=O)[O-])o1	0	x	-1	8	x	x	x
CC(=O)N1CCC2(CC1)CC(=O)c1cc(OCC(=O)N3CCOCC3)ccc1O2	62*	4	u	-2	10	69*	65*
CCN(CC)C(=O)c1cc2c(=O)n3cccc(C)c3nc2n1C	22*	3	-4	-2	2	15*	21*
C#CCOCCOCCOCCNc1nc(N2CCN(C(=O)[C@H](CCCCN)n3cc(C(N)COC(=O)C(F)(F)F)nn3)CC2)nc(N2CCN(C(=O)[C@H](CCCCN)n3cc(C(N)CC(C)C)nn3)CC2)n1 (some centres undefined)	x	1	x	x	2	x	x
Cc1cc(C)cc(NC(=O)N2CCC(c3nc4ccc(Cl)cc4[nH]3)CC2)c1	0	x	x	x	x	x	x
Cc1cc2c([nH]c3ccccc32)c(C)n1	33*	x	-1	-2	x	28*	25*
CC1=C(C(=O)Nc2ccccc2)C(c2ccc3c(c2)OCO3)C2=C(CCCC2=O)N1 (centres undefined)	0	1	1	0	-5	x	x
Brc1ccc2nc(-c3ccco3)c(CC3CCCCC3)n2c1	-1	x	x	x	x	x	x
Cc1cccc(C2Nc3ccccc3C(=O)N2c2ccccc2)n1 (centres undefined)	19*	-5	1	0	-5	40*	43*
Nc1ccc2nn(-c3ccc(F)cc3)nc2c1	45*	x	-2	0	x	66*	77*
COCCN(CCOC)S(=O)(=O)c1ccc(C(=O)Nc2sc3c(c2C(N)=O)CCCCC3)cc1	19*	35	-2	2	-14	4	21*
Clc1ccsc1-c1ccnc(-n2cccc2)n1	-5	40	0	1	16	x	x
O=C(Nc1c(-c2ccc(C(F)(F)F)cc2)nc2ncccn12)C1CC1	27*	x	x	x	x	29*	27*
SMILES	KLK7 zymogen act	Runt-CBFb FRET	RanGTP-Impb inh	MEX-5 binding	Runt-SMMHC FRET	KLK7 act conf	EDANS interfere	others
CCCOc1ccc(C(=O)CCC(=O)NNC(=O)Cn2nc(C)cc2C)cc1	0	x	1	2	x	x	x
O=c1c2ccccc2c(/C=N/NS(=O)(=O)c2ccccc2)c(O)n1-c1ccccn1	46*	5	-2	u	-6	92*	94*
Nc1cccc2c1C(=O)N(C(=O)c1cccc(S(=O)(=O)N3CCCC3)c1)C2=O	32*	-30	9	-4	62*	190*	196*
CN1CCC[C@H]1CCNc1ccc2c(=O)c3ccccc3n(C)c2c1	49*	x	x	x	x	84*	80*
CCOC(=O)c1cc(N2CCCCC2)nc2ccccc12	17*	x	x	x	x	3	4.9*
Cc1ccc2nc(NC(=O)c3ccc4ncsc4c3)sc2c1	15*	1	3	3	6	15*	6.8*	EDANS interf=i
CCNC(=O)COC(=O)c1cc(-c2ccc(OC)cc2)nc2ccccc12	174*	-6	5	2	-1	208*	260*
CN1CCN(C(=O)c2cc3c(ccc4ccccc43)oc2=O)CC1	56*	12	4	2	42	22*	21*
CC(C)(C)OC(=O)CC(S(=O)(=O)c1ccccc1)S(=O)(=O)c1ccccc1	-1	x	x	x	x	x	x
COc1ccc(C2Nc3ccccc3C(=O)N2NS(C)(=O)=O)cc1 (centres undefined)	61*	5	-2	0	15	11	11*
Cc1ccc(C23OCCN2CCn2nc4ccccc4c23)cc1 (centres undefined)	44*	x	x	x	x	2	2
COc1cc(C(=O)NCCCNc2nc3c(C)cc(C)cc3cc2C#N)cc(OC)c1OC	-2	16	2	-1	23	x	x
C[C@@H]1CCCCO[C@H](CN(C)C(=O)Nc2cccc3ccccc23)[C@@H](C)CN([C@H](C)CO)C(=O)c2cc(NC(=O)c3ccccc3)ccc2O1	-3	x	x	x	x	x	x
CN1C(=O)C2C(c3ccc(N(C)C)cc3)NN(Cc3ccccc3)C2C1=O (centres undefined)	15*	6	1	2	-2	14*	13*
CCCCn1c(N)c(N(CCOC)C(=O)c2ccc(F)c(S(=O)(=O)N3CCOCC3)c2)c(=O)[nH]c1=O	0	x	1	0	x	x	x
O=C(O)CCC(=O)OCCN(Cc1ccc(Oc2ccc([N+](=O)[O-])cc2)cc1)C(=O)C(Cl)Cl	1	x	x	x	x	x	x
O=c1n(Cc2ccccc2)c(O)c2n1Cc1ccccc1N=C2c1ccc(C(F)(F)F)cc1	-1	x	x	x	x	x	x
COc1ccc(OC)c(/C=N/NC(=O)CN2CCSCC2)c1	24*	-2	6	3	1	56*	47*	EDANS interf=i

Bioassay records deposited in PubChem by several laboratories.
